Measured values taken from ChEMBL document CHEMBL5223178, “Macrocyclic Retinoic Acid Receptor-Related Orphan Receptor C2 Inverse Agonists” (ACS Med Chem Lett, 2023).

Legend:
[1] = Inverse agonist activity at 6His-tagged RORC2 LBD (unknown origin) expressed in Escherichia coli assessed as inhibition of biotinylated SRC1-2 derived CPSSHSSLTERHKILHRLLQEGSPS-NH2 containing LXXLL coactivator peptide incubated for 3 hrs by TR-FRET assay; parameters: species or system Homo sapiens
How it was run: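 TR-FRET cofactor recruitment measuring displacement of SRC1-2 coactivator peptide binding to histidine-tagged RORC2 ligand-binding domain. Values are means of two or more independent assays.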

[2] = Inhibition of IL-17A production in human Th17 cells incubated for 6 days […]; assay type: functional, cell-based; details: Th17, 144 h
How it was run: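 Inhibition of IL-17A production by human primary Th17 cells. Values are means of two or more independent assays.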

[3] = Clearance in human liver microsomes; assay type: ADME, Microsome; details: read-out: CLH
[4] = Lipophilicity, log D of the compound at pH 7.4 by reverse phase HPLC; assay type: physicochemical; details: buffer
How it was run: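 LogD at pH 7.4 determined by reverse-phase HPLC. Values are means of two or more independent assays.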

[5] = Passive apparent permeability in MDCKII-LE cells; assay type: ADME, cell-based, Canis lupus familiaris; details: dog, MDCK
How it was run: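 Passive permeability measured across RRCK (MDCKII-LE) cell monolayers. Values are means of two or more independent assays.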

[6] = target: Voltage-gated inwardly rectifying potassium channel KCNH2 (Homo sapiens, UniProt Q12809); assay: Displacement of [3H]-dofetilide from human ERG; assay type: toxicity
Voltage-gated inwardly rectifying potassium channel KCNH2, sequence (Q12809 whole entry): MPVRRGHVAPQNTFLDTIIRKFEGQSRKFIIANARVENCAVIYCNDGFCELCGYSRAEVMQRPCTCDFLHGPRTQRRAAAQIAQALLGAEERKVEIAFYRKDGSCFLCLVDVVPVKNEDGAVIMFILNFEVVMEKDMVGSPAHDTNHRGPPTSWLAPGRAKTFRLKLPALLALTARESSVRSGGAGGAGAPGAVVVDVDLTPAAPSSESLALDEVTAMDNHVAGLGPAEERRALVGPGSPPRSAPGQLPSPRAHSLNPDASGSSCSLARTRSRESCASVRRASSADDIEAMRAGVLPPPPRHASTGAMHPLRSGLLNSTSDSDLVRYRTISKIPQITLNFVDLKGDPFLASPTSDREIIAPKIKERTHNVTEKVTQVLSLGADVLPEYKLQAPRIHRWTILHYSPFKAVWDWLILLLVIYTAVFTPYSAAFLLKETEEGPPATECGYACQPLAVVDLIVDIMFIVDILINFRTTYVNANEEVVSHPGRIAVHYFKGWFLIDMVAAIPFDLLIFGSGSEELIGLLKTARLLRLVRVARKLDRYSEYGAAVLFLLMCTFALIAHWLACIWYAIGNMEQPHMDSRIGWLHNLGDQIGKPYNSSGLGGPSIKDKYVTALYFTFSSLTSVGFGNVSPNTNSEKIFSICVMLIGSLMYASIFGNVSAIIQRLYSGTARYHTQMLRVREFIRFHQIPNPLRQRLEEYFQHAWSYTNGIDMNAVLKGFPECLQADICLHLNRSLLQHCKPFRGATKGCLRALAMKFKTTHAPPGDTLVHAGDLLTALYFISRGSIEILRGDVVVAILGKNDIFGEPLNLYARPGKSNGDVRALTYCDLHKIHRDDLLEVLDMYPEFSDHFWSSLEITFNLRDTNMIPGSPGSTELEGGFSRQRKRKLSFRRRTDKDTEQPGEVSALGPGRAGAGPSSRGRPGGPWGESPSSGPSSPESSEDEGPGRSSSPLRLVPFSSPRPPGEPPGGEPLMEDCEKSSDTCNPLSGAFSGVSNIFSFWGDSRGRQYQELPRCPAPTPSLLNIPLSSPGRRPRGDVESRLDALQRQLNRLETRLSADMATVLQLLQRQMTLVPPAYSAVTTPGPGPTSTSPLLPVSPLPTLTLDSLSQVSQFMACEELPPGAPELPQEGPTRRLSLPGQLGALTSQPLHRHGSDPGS
How it was run: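 Binding assay measuring displacement of [3H]dofetilide. Values are means of two or more independent assays.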

[7] = target: T1, Nuclear receptor ROR-alpha (Homo sapiens, UniProt P35398); assay: Inverse agonist activity at 6His-tagged RORA LBD (unknown origin) expressed in Escherichia coli assessed as inhibition of biotinylated SRC1-2 derived CPSSHSSLTERHKILHRLLQEGSPS-NH2 containing LXXLL coactivator peptide incubated for 3 hrs by TR-FRET assay
T1 sequence (P35398 whole entry): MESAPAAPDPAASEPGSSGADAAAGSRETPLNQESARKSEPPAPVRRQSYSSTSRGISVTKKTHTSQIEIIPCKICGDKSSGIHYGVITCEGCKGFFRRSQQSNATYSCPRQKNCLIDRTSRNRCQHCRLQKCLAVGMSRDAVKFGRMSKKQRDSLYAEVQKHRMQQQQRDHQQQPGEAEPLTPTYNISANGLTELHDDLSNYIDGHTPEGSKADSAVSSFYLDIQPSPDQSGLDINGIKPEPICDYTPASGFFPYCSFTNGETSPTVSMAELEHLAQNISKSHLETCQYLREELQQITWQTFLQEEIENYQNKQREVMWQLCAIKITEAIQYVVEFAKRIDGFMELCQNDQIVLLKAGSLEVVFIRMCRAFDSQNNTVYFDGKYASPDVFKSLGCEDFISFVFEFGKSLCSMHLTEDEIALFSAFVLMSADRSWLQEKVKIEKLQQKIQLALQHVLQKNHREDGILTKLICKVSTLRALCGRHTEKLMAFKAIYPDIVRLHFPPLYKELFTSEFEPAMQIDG

[8] = target: T2, Nuclear receptor ROR-beta (Homo sapiens, UniProt Q92753); assay: Inverse agonist activity at 6His-tagged RORB LBD (unknown origin) expressed in Escherichia coli assessed as inhibition of biotinylated SRC1-2 derived CPSSHSSLTERHKILHRLLQEGSPS-NH2 containing LXXLL coactivator peptide incubated for 3 hrs by TR-FRET assay
T2 sequence (Q92753 whole entry): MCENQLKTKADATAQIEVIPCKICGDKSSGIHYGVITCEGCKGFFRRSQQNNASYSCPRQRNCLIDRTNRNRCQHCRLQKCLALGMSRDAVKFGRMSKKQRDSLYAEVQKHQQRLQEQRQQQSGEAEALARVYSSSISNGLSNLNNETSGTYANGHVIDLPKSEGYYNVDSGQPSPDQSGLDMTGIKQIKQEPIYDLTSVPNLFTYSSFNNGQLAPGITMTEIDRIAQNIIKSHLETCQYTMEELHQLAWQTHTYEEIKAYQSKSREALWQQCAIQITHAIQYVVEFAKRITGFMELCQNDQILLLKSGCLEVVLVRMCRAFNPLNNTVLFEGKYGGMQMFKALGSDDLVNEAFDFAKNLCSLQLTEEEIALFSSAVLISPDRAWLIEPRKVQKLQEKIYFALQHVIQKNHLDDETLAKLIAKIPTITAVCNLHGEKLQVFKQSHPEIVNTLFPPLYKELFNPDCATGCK

Homo sapiens [9] = assay: Ex vivo drug penetration in human abdominal skin applied topically using flow-through diffusion cell assessed as compound flux through skin measured upto 24 hrs by LC-MS/MS based in vitro skin penetration assay; assay type: functional; details: Abdomen skin
How it was run: (§1)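 Ex vivo human skin dosed topically with a 2.75% (w/w) formulation in 30% ethanol, 30% PEG400, 20% diethylene glycol monoethyl ether and 20% glycerin (w/w). Cumulative amount in receptor solution (ng/cm2) was followed over 24 h. At 24 h, excess surface compound was removed, and epidermis and dermis were separated and homogenized to measure concentration (μg/g). Results are means with SEM.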

Homo sapiens [10] = assay: Ex vivo drug penetration in human abdominal skin applied topically using flow-through diffusion cell assessed as compound concentration in skin epidermis measured upto 24 hrs by LC-MS/MS based in vitro skin penetration assay; assay type: functional; details: Abdomen skin; how it was run: as §1
Homo sapiens [11] = assay: Ex vivo drug penetration in human abdominal skin applied topically using flow-through diffusion cell assessed as compound concentration in dermis layers measured upto 24 hrs by LC-MS/MS based in vitro skin penetration assay; assay type: functional, Abdomen skin; how it was run: as §1
HeLa = assay: Antagonist activity at RORC2 in human HeLa cells assessed as reduction in NR activity at 1 to 10 uM relative to control; assay type: cell-based; parameters: scale not given: the % may be the effect or the level left; details: dose 1-10 µM
How it was run: (§2)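 Multiplexed trans-FACTORIAL profiling: cells transfected with ligand-binding-domain chimeric constructs of 48 nuclear receptors fused to GAL4 DNA. Reporter RNA levels were measured. Compound was tested at 1 and 10 μM. Readout was fold change versus control, with a 20% change as the threshold for antagonist (reduction) or agonist (increase) effect.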

PXR (NR1I2) = target: T3, PXR (NR1I2) (Homo sapiens, UniProt O75469); assay: Agonist activity at PXR in human HeLa cells assessed as increase in NR activity at 10 uM relative to control; assay type: cell-based; details: read-out: Activity; how it was run: as §2
T3 sequence (O75469 whole entry): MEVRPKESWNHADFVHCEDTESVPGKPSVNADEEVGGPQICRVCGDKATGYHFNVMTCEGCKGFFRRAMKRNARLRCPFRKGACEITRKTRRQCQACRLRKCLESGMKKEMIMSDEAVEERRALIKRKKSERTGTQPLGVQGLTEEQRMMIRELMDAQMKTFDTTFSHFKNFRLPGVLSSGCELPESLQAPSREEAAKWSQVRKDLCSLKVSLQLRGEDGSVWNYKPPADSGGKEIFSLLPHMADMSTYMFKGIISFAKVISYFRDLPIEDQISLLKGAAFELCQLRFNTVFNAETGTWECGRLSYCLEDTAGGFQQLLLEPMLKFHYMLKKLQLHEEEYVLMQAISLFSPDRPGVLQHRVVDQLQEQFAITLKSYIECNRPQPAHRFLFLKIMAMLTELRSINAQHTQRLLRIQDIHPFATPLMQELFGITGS

SMILES | IC50 [1] [nM] | IC50 [2] [nM] | microsomal CLint [3] [µL/min/mg] | chromatographic logD [4] | Papp [5] [×10⁻⁶ cm/s] | Ki [6] [nM] | IC50 [7] [nM] | IC50 [8] [nM] | Drug uptake (Homo sapiens [9]) [ng/cm2/h] | Drug uptake (Homo sapiens [10]) [µg/g] | Activity (Homo sapiens [11]) [µg/g] | Activity (HeLa) [%] | activity at 10 µM (PXR (NR1I2)) [%]
Cc1c2cc(F)cc1NS(=O)(=O)CCCOCC1CN(CCN1C(=O)CC1CC1)C2 (stereo not drawn) | 120 | 110 | 55 | 2.1 |  |  |  |  |  |  |  |  | 
Cc1c2cc(F)cc1NS(=O)(=O)CCCCC1CN(CCN1C(=O)CC1CC1)C2 (stereo not drawn) | 620 | 2600 | 71 | 3.3 | 24.7 |  |  |  |  |  |  |  | 
Cc1c2cc(F)cc1NS(=O)(=O)NCCCCC1CN(CCN1C(=O)CC1CC1)C2 (stereo not drawn) | 150 | 170 | 160 | 2.9 | 18.4 |  |  |  |  |  |  |  | 
Cc1c2cc(F)cc1NS(=O)(=O)N(C)CCCCC1CN(CCN1C(=O)CC1CC1)C2 (stereo not drawn) | 14 | 26 | > 320 | 3.5 | 21 |  |  |  |  |  |  |  | 
O=C(CC1CC1)N1CCN2Cc3cc(F)cc(c3)NS(=O)(=O)CCCCCC1C2 (stereo not drawn) | 2400 | > 10000 | 80 | 3.6 | 11.7 |  |  |  |  |  |  |  | 
Cc1c(CN2CCN(C(=O)C3CCCC3)[C@@H](C)C2)cc(F)cc1NS(=O)(=O)c1ccc(F)cc1 | 2.1 | 6.5 | 68 | 5.3 | 1.3 | 4000 |  |  |  |  |  |  | 
Cc1c2cc(Cl)cc1NS(=O)(=O)CCCCC[C@H]1CN(CCN1C(=O)C(C)C)C2 | 2.4 | 2.2 | 200 | 4.3 | 17 | 11000 |  |  |  |  |  |  | 
Cc1c(CN2CCN(C(=O)CC3CC3)[C@@H](C)C2)cc(F)cc1NS(=O)(=O)c1ccc(F)cc1 | 12 | 141 | 53 | 4.7 | 4.5 | 1800 |  |  |  |  |  |  | 
Cc1c2cc(C#N)cc1NS(=O)(=O)CCCCC[C@H]1CN(CCN1C(=O)C(C)C)C2 | 27 | 65 | 130 | 2.9 | 22 | 17000 |  |  |  |  |  |  | 
Cc1c2cccc1NS(=O)(=O)CCCCC[C@H]1CN(CCN1C(=O)C(C)C)C2 | 9.3 | 28 | 223 | 3.4 | 24 | 37000 | > 25000 | > 25000 | 28.1 | 92.7 | 18.3 | > 20 | > 20
Cc1c(CN2CCN(C(=O)C3CCCC3)[C@@H](C)C2)cc(F)cc1NC(=O)c1cccc(C#N)c1 | 5.4 | 16 | 239 | 4.5 | 6.5 | 3600 |  |  |  |  |  |  | 
Cc1c2cc(F)cc1NS(=O)(=O)CCCCCC1CN(CCN1C(=O)CC1CC1)C2 (stereo not drawn) | 69 | 55 | 260 | 3.2 | 12.4 |  |  |  |  |  |  |  | 
Cc1c2cc(F)cc1NS(=O)(=O)CCCCC[C@H]1CN(CCN1C(=O)C(C)C)C2 | 5.2 | 87 | 205 | 3.8 | 19 | 19000 |  |  |  |  |  |  | 
